Shown are actives, neighbours in structure and some others; about 2% of the full set was active somewhere.
RAD54 branch – inhibitors of human RAD54 branch migration | inhibition, % at 10.4 µM | AID 602329 | RAD54 Holliday junction branch migration, FAM/BHQ fluorescence | 360,000 compounds, 0.14% hits | Q92698;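 active = mean normalized replicate activity at least 40 and at least half of replicates scoring 40 or more; inconclusive = only one of the two criteria met; inactive = mean below 40 and under half of replicates reaching 40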;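 also: 0% = median of neutral control wells and 100% = median of positive control wells; inhibitors cause a drop in the FAM fluorescence signal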
Target sequence (Q92698 whole entry, looked up): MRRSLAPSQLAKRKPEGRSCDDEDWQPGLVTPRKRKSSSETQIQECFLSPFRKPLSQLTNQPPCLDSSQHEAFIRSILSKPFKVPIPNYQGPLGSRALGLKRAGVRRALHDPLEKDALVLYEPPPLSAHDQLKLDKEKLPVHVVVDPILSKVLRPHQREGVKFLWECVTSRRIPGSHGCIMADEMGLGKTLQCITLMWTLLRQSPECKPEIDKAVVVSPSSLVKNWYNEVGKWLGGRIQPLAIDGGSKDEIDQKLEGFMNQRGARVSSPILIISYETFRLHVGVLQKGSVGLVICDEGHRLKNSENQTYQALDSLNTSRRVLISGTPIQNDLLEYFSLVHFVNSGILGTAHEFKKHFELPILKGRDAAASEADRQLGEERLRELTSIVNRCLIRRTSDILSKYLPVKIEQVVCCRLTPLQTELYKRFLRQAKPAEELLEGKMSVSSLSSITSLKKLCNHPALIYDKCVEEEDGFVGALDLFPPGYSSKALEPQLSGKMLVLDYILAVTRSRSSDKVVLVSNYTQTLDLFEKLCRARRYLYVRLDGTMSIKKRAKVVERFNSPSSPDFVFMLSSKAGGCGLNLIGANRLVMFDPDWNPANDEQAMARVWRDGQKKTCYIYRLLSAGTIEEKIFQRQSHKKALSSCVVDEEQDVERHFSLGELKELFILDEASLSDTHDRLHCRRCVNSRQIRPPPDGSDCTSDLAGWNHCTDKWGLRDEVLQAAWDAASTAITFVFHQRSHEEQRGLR
Xi reactivation – X-chromosome reactivation activator; XiGFP mouse fibroblasts, % GFP-positive cells imaging, 3 d; cells co-treated with 5-aza-dC sensitizer; scaled so ellipticine positive control = 100%; activation, % at 7.58 µM; 360,000 compounds, 0.055% hits;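 active = mean normalized replicate activation at least 10% and every replicate at or above 10%; inconclusive = only one of the two criteria met; inactive = mean below 10% and not all replicates reach 10%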;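 also: 0% = median of on-plate neutral control wells and 100% = ellipticine 6 µM median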
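material = 68-5-11 XiGFP fibroblast line | medium = DMEM plus 5-aza-dC sensitizer | schedule = 3 days compound exposure | benchmarks = positive control ellipticine, 6 µM final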
RAD52 inh – RAD52 (human) annealing inhibition. P43351. recombinant RAD52 DNA annealing, FRET fluorescence. inhibition, % at 18.7 µM. 360,000 compounds, 0.46% hits. AID 651710;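 active = every replicate showing at least 50% inhibition; inconclusive = mean inhibition at least 50% but not in every replicate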
Ecoli rRNA inh – selective bacterial rRNA inhibition in E. coli | GFP signal change (wild-type ribosome), % (test concentration not listed) | 350,000 compounds, 1.6% hits | E. coli WT GFP vs humanized-ribosome RFP mutants, fluorescence, 24 h; stronger effect = lower value; DMSO median 0, no signal -100;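 active = significant combined selectivity score with lowered wild-type GFP, culture density cut under 30%, mutant RFP and density less affected; inactive = any of these conditions unmet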
PglD DTNB – blocks C. jejuni PglD acetyltransferase activity | purified PglD enzyme, DTNB colorimetric CoA detection | inhibition, % at 12.5 µM | 360,000 compounds, 0.098% hits | AID 602405; in the data active = inhibition above about 16%, passing the limit was not always enough; inconclusive = no clear call, values can overlap the other calls
E-selectin induc – E-selectin induction on HUVECs. P16581. HUVEC E-selectin immunofluorescence imaging; normalized: neutral wells 0, TNF-alpha wells 100. activation, % at 7.58 µM. 260,000 compounds, 0.37% hits. AID 686992;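 active = mean E-selectin-positive cell signal at least 10% of the positive control, reached in at least 60% of replicates, without over 20% cell loss; inconclusive = no rule given, readout overlaps actives, possibly toxicity-flagged; inactive = the rest, including those meeting only one limit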
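Assay system: HUVEC primary endothelial cells. Input: 3,000 HUVEC seeded per well. Doses: one compound dose added by pin transfer. Read-out basis: % PE-positive cells. Benchmarks: TNF-alpha high, DMSO low. Detection: immunofluorescence imaging. Buffer or medium: EGM-2, gelatin.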
* = called active by the depositor; ? = inconclusive; / = not tested or not shown.

SMILES	RAD54 branch	Xi reactivation	RAD52 inh	Ecoli rRNA inh	PglD DTNB	E-selectin induc
CCCc1ccc(C(=O)NNc2ccccc2F)cc1	/	0	-7	-9	/	55*
COc1ccc(S(=O)(=O)N(C)C[C@@H]2Oc3cc(C#CC4CC4)ccc3S(=O)(=O)N([C@@H](C)CO)C[C@@H]2C)cc1	-6	0	3	-2	3	0
COc1ccc(OC)c(C(=O)COC(=O)c2ccc([N+](=O)[O-])o2)c1	1	0	-5	-20*	-3	-1
COc1ccc(C(=O)C2CCN(C(=S)NCCc3ccc(OC)c(OC)c3)CC2)cc1	/	0	-18	-25*	/	0
O=C(O)CCNc1nc(-c2ccccc2)nc2ccccc12	3	/	/	/	0	/
C[C@H]1CN([C@@H](C)CO)C(=O)c2cccc(NC(=O)C3CC3)c2O[C@H]1CN(C)Cc1ccccc1	0	0	2	9	13	27*
CO[C@H]1CN(C)C(=O)c2ccc(NS(C)(=O)=O)cc2OC[C@@H](C)N(C(=O)NC(C)C)C[C@@H]1C	14	0	-16	-1	-3	0
CC(O)CNCCCOc1ccc(Cl)cc1C(C)(C)C (stereo unspecified)	/	0	19	-41*	/	-1
Cc1ccc(S(=O)(=O)NC[C@H]2CC[C@H]3[C@H](CN3Cc3ccccc3C(=O)O)O2)cc1	/	/	1	/	/	/
C[C@H](CO)N1C[C@H](C)[C@@H](CN(C)CC2CCCCC2)OCCCC[C@H](C)Oc2ccc(NC(=O)c3ccccc3)cc2C1=O	5	0	-15	-3	0	0
C[C@@H]1CN([C@@H](C)CO)C(=O)c2cc(NS(=O)(=O)c3cn(C)cn3)ccc2O[C@H]1CN(C)Cc1ccc(C(=O)O)cc1	-8	0	2	5	1	/
O=C(COC(=O)c1ccccc1Br)NCCC1=CCCCC1	14	0	-23	-51*	-5	5
O=C(Nc1ccccc1C(=O)N1CCCCCC1)c1ccc(Cl)cc1	/	0	-8	-24*	/	/
CNC[C@H]1Oc2c(NS(=O)(=O)c3ccc(F)cc3)cccc2C(=O)N([C@@H](C)CO)C[C@@H]1C	1	0	-19	-1	-2	/
Cc1ccc(-n2c(C)nc3ccsc3c2=O)cc1	-3	0	-6	-36*	-18	/
Cc1ccc(C)n1-c1nnc(N2CCC(C(=O)NCCCN3CC(C)CC(C)C3)CC2)s1 (stereo unspecified)	10	0	44	17	-4	/
C[C@@H]1CN([C@H](C)CO)C(=O)c2cc(NC(=O)Nc3ccc(F)cc3)ccc2O[C@@H](C)CCCCO[C@H]1CN(C)C(=O)NC1CCCCC1	-1	0	-2	4	2	/
Cc1ccc(S(=O)(=O)NCc2csc(-c3cccs3)n2)cc1	/	0	-9	-3	/	7
Cn1cnc(C(=O)NCc2ccccc2)c1C(=O)NCc1ccccc1	7	0	-10	-32*	-6	0
CC(C)Oc1ccc(CCc2n[nH]c(=S)n2-c2ccccc2)cc1	-4	1	-25	-21*	-3	-1
C[C@H]1CN([C@@H](C)CO)C(=O)c2cccc(NC(=O)Nc3ccccc3)c2O[C@H]1CN(C)C	8	-1	13	-6	19*	0
CC(C)CC#Cc1cnc2c(c1)C(=O)N([C@@H](C)CO)C[C@H](C)[C@@H](CN(C)C(=O)Nc1cc(F)ccc1F)O2	1	0	-6	-1	4	0
O=C(C[C@@H]1C[C@@H]2c3cc(NC(=O)CC4CC4)ccc3O[C@@H]2[C@@H](CO)O1)NCc1ccccn1	-12	0	-1	2	1	0
COc1ccc(CNC(=S)Nc2ccc3nc(N4CCN(C)CC4)cc(C)c3c2)cc1	41	-1	47	-9	-2	/
Cc1cc(C(=O)COC(=O)c2ccc(Br)o2)c(C)n1C	-11	0	-13	-23*	0	3
CCCN(C)C[C@H]1Oc2cc(/C=C/c3ccccc3)ccc2S(=O)(=O)N([C@H](C)CO)C[C@@H]1C	5	0	-12	-1	-1	0
O=C(O)c1cc(/C=C/c2ccc(N3CCOCC3)c([N+](=O)[O-])c2)nc2ccccc12	-1	0	0	-2	3	0
O=C1c2ccccc2C(=O)c2c(Nc3ccc(CCO)cc3)ccc(O)c21	2	0	-12	12	2	/
O=C(NCc1ccccn1)[C@H]1[C@H](CO)[C@H]2Cn3c(cccc3=O)[C@@H]1N2CC1CCCCC1	10	0	51*	1	0	0
